# Published values collected from several papers.
# Each line is one published result; the experiments were not run side by side. pIC50: −log10 of the molar value.
# Effect on: cell growth or viability
SMILES,cell line,technique,time,pIC50
O=c1cc(-c2ccc(O)c(O)c2)oc2cc(O)cc(O)c12,RD,WST-1,48 h,4.80
Cn1nnc2c(C(=O)N3CCCC3)ncn2c1=O,U-118-MG,resazurin,7 days,3.87
O=C(O)CCCc1ccccc1,LoVo,MTT,72 h,< 4.30
CC(C)c1cc(C(=O)N2Cc3ccccc3C2)c(O)c2[nH]nnc12,UMUC3,ATP luminescence,72 h,< 4.00
C[C@@H](Oc1cc(-c2cnn(C3CCNCC3)c2)cnc1N)c1c(Cl)ccc(F)c1Cl,RD,,72 h,6.31
CS(=O)(=O)c1ccc(-n2cc(/C=N/N=c3\[nH]c(-c4ccc(Br)cc4)cs3)c(-c3ccc(Br)cc3)n2)cc1,F180,MTT,48 h,4.22
CC(=O)O[C@H]1C(=O)[C@@]2(C)[C@H]([C@H](OC(=O)c3ccccc3)[C@]3(O)C[C@H](OC(=O)[C@H](O)[C@@H](NC(=O)c4ccccc4)c4ccccc4)C(C)=C1C3(C)C)[C@]1(OC(C)=O)CO[C@@H]1C[C@@H]2O,A2780,fluorescence,72 h,9.59
COc1cc(Nc2nccc(-c3cnn4nc(OC)ccc34)n2)cc(C(F)(F)F)c1,U-118-MG,ATP luminescence,,6.92
CCSC(=O)c1ncn2c(=O)n(C)nnc12,U-118-MG,resazurin,7 days,3.78
CNC(=O)c1cccc2cc(Oc3ccnc4cc(OCC5(N)CC5)c(OC)cc34)ccc12,Swiss-3T3,SRB,,7.19
CC(C)c1cc(C(=O)N2Cc3ccccc3C2)c(O)c2cn[nH]c12,UMUC3,ATP luminescence,72 h,< 4.00
CCN(CC)CCNC(=O)c1c(C)[nH]c(/C=C2\C(=O)Nc3ccc(F)cc32)c1C,Swiss-3T3,,72 h,5.35
CCCCCC/N=C1\c2cc(C(N)=O)nc3c(N)c(Cl)c(N)c(c23)N1C,HCC44,,,5.96
COc1cc2c(Oc3ccc(NC(=O)C4(C(=O)Nc5ccc(F)cc5)CC4)cc3F)ccnc2cc1OCCCN1CCOCC1,RD,,72 h,6.66
CC(C)c1cc(C(=O)N2Cc3ccccc3C2)c(O)c2c1C(=O)C(F)C2 (stereo not drawn),UMUC3,ATP luminescence,72 h,4.16
CCOc1cc(OCC)cc(C(=O)O[C@@H]2CN3Cc4c(cc5c(c4OC)OCO5)[C@@]24C=C[C@H](OC)C[C@@H]34)c1,A2780,WST-1,,5.11
CC(C)c1cc(C(=O)N2Cc3ccccc3C2)c(O)c2c1C(=O)C(C)(C)C2,UMUC3,ATP luminescence,72 h,4.28
COc1cc(/C=C/C(=O)/C=C/c2c(C)nn(-c3ccccc3)c2Cl)ccc1O,LLC-PK1,MTT,72 h,5.02
CC(C)C[C@H](NC(=O)[C@H](Cc1ccccc1)NC(=O)c1cnccn1)B(O)O,U-118-MG,ATP luminescence,,8.12
CC1Cc2c(O)c(C(=O)N3Cc4ccccc4C3)cc(C(C)C)c2C1=O (stereo not drawn),UMUC3,ATP luminescence,72 h,4.15
Cc1[nH]c(/C=C2\C(=O)Nc3ccc(S(=O)(=O)N(C)c4cccc(Cl)c4)cc32)c(C)c1C(=O)N1CCN(C)CC1,RD,,72 h,5.68
CN1/C(=N/c2ccc(Cl)cc2)c2cc(C(N)=O)nc3c(N)c(Cl)c(N)c1c23,HCC44,,,4.63
CC(C)c1cc(C(=O)N2Cc3ccccc3C2)c(O)c2c1C(=O)C(F)(F)C2,UMUC3,ATP luminescence,72 h,< 4.00
CC(=O)OC[C@H]1O[C@@H]([S-])[C@H](OC(C)=O)[C@@H](OC(C)=O)[C@@H]1OC(C)=O.CCP(CC)CC.[Au+],IMR-90,resazurin,,5.17
CC1(C)CC[C@]2(C)CC[C@]3(C)C(=CC[C@@H]4[C@@]5(C)CC[C@H](O)C(C)(C)[C@@H]5CC[C@]43C)[C@@H]2C1,RD,WST-1,48 h,4.03
CS(=O)(=O)c1ccc(-n2cc(/C=N/N=c3\[nH]c(-c4ccc([N+](=O)[O-])cc4)cs3)c(-c3ccc([N+](=O)[O-])cc3)n2)cc1,F180,MTT,48 h,4.15
COc1cc([C@@H]2c3cc4c(cc3[C@@H](O[C@@H]3O[C@@H]5CO[C@@H](C)O[C@H]5[C@H](O)[C@H]3O)[C@H]3COC(=O)[C@H]23)OCO4)cc(OC)c1O,Caco-2,MTS,72 h,4.78
CCCCN(CCCC)C(=O)c1ncn2c(=O)n(C)nnc12,U-118-MG,resazurin,7 days,4.21
COc1cc(/C=C/C(=O)/C=C/c2cn(-c3ccccc3)nc2-c2ccccc2)ccc1O,LLC-PK1,MTT,72 h,4.80
Cc1cccc(-n2ncc(Br)c(Br)c2=O)c1,NCI-H1650,resazurin,96 h,6.13
Nc1ncnc2c1ncn2[C@@H]1O[C@H](CO)[C@@H](O)[C@H]1O,RD,WST-1,48 h,4.18
COc1ccc(/C=C/C(=O)/C=C/c2c(C)nn(-c3cccc([N+](=O)[O-])c3)c2Cl)cc1OC,LLC-PK1,MTT,72 h,4.68
COc1cc([C@@H]2c3cc4c(cc3[C@@H](O[C@@H]3O[C@@H]5CO[C@@H](C)O[C@H]5[C@H](O)[C@H]3O)[C@H]3COC(=O)[C@H]23)OCO4)cc(OC)c1O,Caco-2,MTS,24 h,4.66
O=C(Nc1ccc(CN2CCOCC2)c(C(F)(F)F)c1)c1ccc(C#Cc2cccc3cnccc23)cn1,IMR-90,MTT,,< 3.74
CC(C)c1cc(C(=O)N2Cc3ccccc3C2)c(O)c2c1CC=C2,UMUC3,ATP luminescence,72 h,4.29
COc1cc(/C=C/C(=O)/C=C/c2c(C)nn(-c3ccccc3)c2Cl)cc(OC)c1O,LLC-PK1,MTT,72 h,4.89
CCN(CC)C(=O)c1ncn2c(=O)n(C)nnc12,U-118-MG,resazurin,7 days,4.10
C=C1Cc2c(O)c(C(=O)N3Cc4ccccc4C3)cc(C(C)C)c2C1=O,UMUC3,ATP luminescence,72 h,< 4.00
O=C(/C=C/c1ccc(O)c(O)c1)O[C@@H]1C[C@](O)(C(=O)O)C[C@@H](O)[C@H]1O,RD,WST-1,48 h,4.52
COc1cccc2c1C(=O)c1c(O)c3c(c(O)c1C2=O)C[C@@](O)(C(=O)CO)C[C@@H]3O[C@H]1C[C@H](N)[C@H](O)[C@H](C)O1,F180,MTT,48 h,5.03
Cc1cc(-c2nc(C(=O)Nc3cc4oc(N5CCOCC5)nc4nc3N3CC[C@@H](O)C3)co2)ccn1,SU-DHL-4,,5 days,< 5.00
COc1ccc(/C=C/C(=O)/C=C/c2cn(-c3ccccc3)nc2-c2ccccc2)cc1O,LLC-PK1,MTT,72 h,5.08
CC(C)Cc1ccc(-c2nn(-c3ccc(S(C)(=O)=O)cc3)cc2/C=N/N=c2\[nH]c(-c3ccc(Br)cc3)cs2)cc1,F180,MTT,48 h,4.13
COc1cccc2c1C(=O)c1c(O)c3c(c(O)c1C2=O)C[C@@](O)(C(=O)CO)C[C@@H]3O[C@H]1C[C@H](N)[C@H](O)[C@H](C)O1,Caco-2,MTT,48 h,4.75
COc1ccc(-c2nn(-c3ccc(S(C)(=O)=O)cc3)cc2C=N/N=c2\[nH]c(-c3ccc([N+](=O)[O-])cc3)cs2)cc1,F180,MTT,48 h,4.55
COc1ccc(/C=C/C(=O)/C=C/c2c(C)nn(-c3ccccc3)c2Cl)cc1O,LLC-PK1,MTT,72 h,4.79
Cc1ccc(-c2nn(-c3ccc(S(C)(=O)=O)cc3)cc2/C=N\N=c2/[nH]c(-c3ccc([N+](=O)[O-])cc3)cs2)cc1,F180,MTT,48 h,4.00
C[C@]12CC[C@H](O)CC1=CC[C@@H]1[C@@H]2CC[C@]2(C)C(n3cnc4ccccc43)=CC[C@@H]12,LAPC4,MTT,7 days,5.40
